Rows were chosen to be rich in hits. Some 3% of all compounds tested hit in one or more screens of this group.
HTR1E antagonist = antagonists of human 5-HT1E serotonin receptor; P28566; hit rate 0.99% among 65,000; CHO 5-HT1E Ga15 NFAT-bla reporter, FRET, antagonist; inhibition, % at 6 µM;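 active means inhibition above a set limit, the mean inhibition across every tested compound plus 3 SD, cut at about 29% in these data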;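 further: signal is the 460 over 535 nm emission ratio of beta-lactamase substrate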
5HT1E ag = 5-HT1E (human) receptor agonism; CHO 5-HT1E Ga15 NFAT-bla reporter, FRET; 0% DMSO wells, 100% control agonist wells; activation, % at 6 µM; hit rate 0.69% among 65,000; AID 574;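 active means activation above a set limit, the screen-wide mean activation plus 3 SD, cut at about 8.5% in these data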
S1P3 agonist = agonists of human S1P3 receptor | Q99500 | S1P3 NFAT-BLA reporter cells, agonism, FRET ratio; relative to 1 µM S1P, basal subtracted | activation, % at 4.5 µM | hit rate 0.1% among 60,000 | AID 373;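 active means activation above the screen-wide mean plus 3 SD, cut at about 4.5% in these data, passing the limit was not always enough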
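Assay system: stable CHO line with human S1P3, Gα16, NFAT-BLA reporter; Detection: FRET β-lactamase substrate fluorescence, excitation 405 nm, 460/535 nm emission ratio, background-subtracted; Read-out: percent activation versus median 1 µM S1P response, basal-subtracted, per plate; Incubation: cells plated overnight, compound 4 h 37 °C, substrate 2 h RT.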
S1P1 ag-PAM = agonists and agonism potentiators of human S1P1 receptor | hit rate 0.57% among 56,000 | S1P1 CRE-bla cells, forskolin, beta-lactamase FRET, potentiator mode; S1P1 agonist co-added at EC20, 2 nM; 100% = saturating reference agonist, 0% = basal | P21453 | AID 449 | activation, % at 9.5 µM;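 active means activation above a cutoff set at the mean activation of all tested compounds plus 3 SD, cut at about 54% in these data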;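 further: forskolin at 4 µM as EC80 and the EC20 agonist is SEW2871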
5-HT1A blocker = blocks the human serotonin 5-HT1a receptor | P08908 | CHO 5-HT1a Ga15 NFAT-bla reporter, antagonist mode | inhibition, % at 10 µM | hit rate 0.68% among 62,000 | AID 612;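 active means inhibition above the mean of all tested compounds plus 3 SD, cut at about 43% in these data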;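 further: receptor stimulated by 5-CT agonist at 100 nM near EC80; beta-lactamase reporter measured by ratiometric fluorescence of a cleavable substrate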
Target sequence (P08908 whole entry, looked up): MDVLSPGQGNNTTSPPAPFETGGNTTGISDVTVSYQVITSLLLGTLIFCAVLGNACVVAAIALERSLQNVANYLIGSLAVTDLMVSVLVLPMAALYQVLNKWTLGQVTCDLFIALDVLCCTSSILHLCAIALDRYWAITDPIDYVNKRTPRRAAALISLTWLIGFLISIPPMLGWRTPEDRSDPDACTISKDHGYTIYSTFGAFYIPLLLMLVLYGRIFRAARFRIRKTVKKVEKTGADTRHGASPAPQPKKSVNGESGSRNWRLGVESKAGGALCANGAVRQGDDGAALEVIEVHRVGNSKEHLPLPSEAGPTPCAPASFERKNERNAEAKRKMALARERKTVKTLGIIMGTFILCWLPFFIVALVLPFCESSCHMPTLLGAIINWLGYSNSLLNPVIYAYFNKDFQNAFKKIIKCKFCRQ
HTR1A agonist = activates the human 5-HT1a serotonin receptor. hit rate 0.56% among 65,000. CHO 5-HT1a Ga15 NFAT-bla reporter, FRET ratio; 0% basal, 100% maximal reference agonist. activation, % at 10 µM;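 active means activation above the screen-wide mean activation plus 3 SD, cut at about 19% in these data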
Each line names hits and unclear results; the compound was inactive in the other large screens.

CN(C)c1ccc(/C=C/C(O)=C2/C(=O)N(C)C3(C)CC2c2ccccc2O3)cc1 (centres undefined)	HTR1E antagonist 53.4, 5-HT1A blocker 54.0
CCOC(=O)c1c(C)[nH]c(C)c1C(=O)CSc1nnc(-c2ccncc2)n1C	none
Cc1cc(NC(=O)c2oc3ccccc3c2C)ccc1-n1cnnn1	none
COc1ccc(C(=O)CSc2nnc(Cn3cnc4ccccc43)o2)cc1	none
Cc1cc(C)nc(NS(=O)(=O)c2ccc(NC(=O)CCN3C(=O)c4ccccc4C3=O)cc2)n1	none
COc1cccc2c1C(=O)c1c(O)c3c(c(O)c1C2=O)C[C@@](O)(C(C)=O)C[C@@H]3O[C@H]1C[C@H](N)[C@H](O)[C@H](C)O1	HTR1E antagonist 57.0 (no result: 5-HT1A blocker)
CCCC(=O)Nc1ccc(-c2nc3cc(C)c(C)cc3o2)c(O)c1	none
CCOc1ccc(-c2[nH]ncc2-c2ccc(OC)c(OC)c2)c(O)c1	none
CS(=O)(=O)c1nc(-c2cccs2)cc(C(F)(F)F)n1	HTR1E antagonist 106.0, 5-HT1A blocker 110.5 (no result: S1P3 agonist, S1P1 ag-PAM)
COc1ccccc1N=c1oc2cc(O)ccc2cc1C(N)=O	5HT1E ag 18.8, HTR1A agonist 44.7
CCCc1nc2ccccc2c(=O)n1/N=C/c1c(C)[nH]n(-c2ccc(C)cc2)c1=O	none
Cc1occc1C(=O)N1CCN(c2ncccn2)CC1	none
O=C(CSc1n[nH]c(-c2ccco2)n1)N1c2ccccc2Sc2ccccc21	HTR1E antagonist 37
Cc1ccc(Nc2nnc(SCC(=O)NCc3ccco3)s2)cc1	none
N#Cc1cc2c(=O)n3ccccc3nc2n(CCCN2CCOCC2)c1=O	none
Fc1ccccc1Cn1nnc2c(-n3ccnc3)ncnc21	none
CC(C)COC(=O)NCCOC(=O)Nc1cccc(Cl)c1	S1P1 ag-PAM 70
CCCCSc1nc(N)c(C#N)c(-c2cccs2)c1C#N	HTR1E antagonist 32 (no result: 5-HT1A blocker)
O=C(CCN1CCN(CCC(=O)c2ccccc2)CC1)c1ccccc1	none
CCC(CC)C(=O)Nc1cc(=O)n(C)c(=O)n1C	HTR1A agonist 36
COC(=O)CCN1CCC(C(N)=O)CC1	none
CCN(CC)S(=O)(=O)c1ccc2[nH]cc(C(=O)NCCC3=CCCCC3)c(=O)c2c1	none (no result: S1P3 agonist, S1P1 ag-PAM)
CCOC(=O)C1=C(N)OC2=C(C(=O)CCC2)C1c1ccccc1OCC (centres undefined)	S1P3 agonist 19
Cc1cc(=O)oc2cc(OCC(=O)N3c4ccccc4CC3C)ccc12 (centres undefined)	HTR1E antagonist 33.2
Cn1c2ccccc2c2nnc(SCN3C(=O)c4ccccc4C3=O)nc21	none
O=C1CC(N2CCN(Cc3ccc4c(c3)OCO4)CC2)C(=O)N1CCc1ccccc1 (centres undefined)	none
[O-][n+]1onc2c1CCc1c-2nn(-c2ccccc2Cl)[n+]1[O-]	HTR1E antagonist 34, 5-HT1A blocker 60
Cc1cccc(-c2nc(C#N)c(NC3CCCCC3)o2)c1	HTR1E antagonist 55.0, S1P1 ag-PAM 68.5 (no result: 5-HT1A blocker)
COc1ccc(OC)c(NC(=O)CSc2nnnn2-c2ccc3c(c2)OCO3)c1	5-HT1A blocker 44
CC1Oc2ccccc2N(CC(=O)N2CCCc3ccccc32)C1=O (centres undefined)	HTR1A agonist 41
CSc1ncccc1C(=O)OCc1ccccc1F	HTR1A agonist 73
O=C1CCCc2sc3c(c2N1)CCCCC3	5HT1E ag 11
O=C(NCc1ccccc1)C1CCCN(C(=O)Nc2ccccc2)C1 (centres undefined)	none
N=c1c(C(=O)NCc2ccc(F)cc2)cc2c(=O)n3ccccc3nc2n1CC1CCCO1 (centres undefined)	5HT1E ag 9.1, HTR1A agonist 30.4
COc1nc(OC)nc(N2CCC(C(=O)Nc3cccc4ccccc34)CC2)n1	none
Cc1cc(Nc2ccccc2)n(CCOC(=O)COc2ccccc2)n1	none
Cc1cccc(NC(=O)C2CCN(S(=O)(=O)c3cccc4cccnc34)CC2)n1	none
CC(C)C12CN3CC(C(C)C)(CN(C1)C3c1ccccc1)C2O (centres undefined)	none
Cn1c(CN2CCOCC2)nnc1SCC(=O)NC1CCCCC1	none
O=S(=O)(NCCOCC(F)(F)F)c1ccc2oc3ccccc3c2c1	none
CC(=O)N=c1c(C#N)cc2c(=O)n3cccc(C)c3nc2n1CC(C)C	none
CCC(=O)N(Cc1cc(=O)[nH]c2ccccc12)C1CCCCC1	none

Screening data deposited in PubChem BioAssay by The Scripps Research Institute Molecular Screening Center.
